According to ChEMBL document CHEMBL1671684, “In vitro resistance profile of the hepatitis C virus NS3/4A protease inhibitor TMC435” (Antimicrob Agents Chemother, 2010):

How the values were obtained:
Hepatitis C virus [1] = experiment: Ratio of EC50 for Hepatitis C virus subtype 1b expressing NS3 A156G mutant to EC50 for Hepatitis C virus subtype 1b expressing WT NS3 infected in HuH7 cells after 48 hrs by luciferase reporter assay; format: functional, Hepacivirus hominis, genotype 1b, Huh-7
In short: (§1)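 Genotype 1b con1 subgenomic bicistronic replicon (clone ET) with luciferase reporter and adaptive mutations E1202G, T1280I, K1846T, carrying site-directed NS3 single or double mutations. 10 μg wild-type or mutant replicon RNA electroporated into Huh7-lunet cells, seeded 4,000 cells/well over a nine-point inhibitor dilution series, 48 h at 37°C, 5% CO2, then luminescence read. EC50 taken as median of individual experiments; fold change relative to parental replicon EC50.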

Hepatitis C virus [2] = experiment: Antiviral activity against Hepatitis C virus subtype 1b expressing NS3 T54S mutant infected in HuH7 cells after 48 hrs by luciferase reporter assay; format: functional, organism-based, Hepacivirus hominis; conditions: genotype 1b, Huh-7, 48 h; in short: as §1
Hepatitis C virus [3] = experiment: Ratio of EC50 for Hepatitis C virus subtype 1b expressing NS3 D168T mutant to EC50 for Hepatitis C virus subtype 1b expressing WT NS3 infected in HuH7 cells after 48 hrs by luciferase reporter assay; format: functional, Hepacivirus hominis, genotype 1b, Huh-7
In short: (§2)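 Transient replicon assay: site-directed single or multiple NS3 mutations engineered into genotype 1b (con1, clone ET) subgenomic bicistronic replicon with luciferase reporter and adaptive mutations E1202G, T1280I, K1846T. Huh7-lunet cells electroporated with 10 μg wild-type or mutant replicon RNA, seeded 4,000 cells/well with nine-point inhibitor dilution; 48 h, 37°C, 5% CO2; luminescence read-out. EC50 as median of individual experiments; fold change versus parental replicon EC50.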

Hepatitis C virus [4] = experiment: Ratio of EC50 for Hepatitis C virus subtype 1b expressing NS3 A156V mutant to EC50 for Hepatitis C virus subtype 1b expressing WT NS3 infected in HuH7 cells after 48 hrs by luciferase reporter assay; format: functional, Hepacivirus hominis, genotype 1b, Huh-7; in short: as §1
Hepatitis C virus [5] = experiment: Antiviral activity against Hepatitis C virus subtype 1b expressing NS3 A156S mutant infected in HuH7 cells after 48 hrs by luciferase reporter assay; format: functional, organism-based, Hepacivirus hominis; conditions: genotype 1b, Huh-7, 48 h; in short: as §1
Hepatitis C virus [6] = experiment: Ratio of EC50 for Hepatitis C virus subtype 1b expressing NS3 F43S and D168E mutant to EC50 for Hepatitis C virus subtype 1b expressing WT NS3 infected in HuH7 cells after 48 hrs by luciferase reporter assay; format: functional, Hepacivirus hominis, genotype 1b, Huh-7; in short: as §2
Hepatitis C virus [7] = experiment: Ratio of EC50 for Hepatitis C virus subtype 1b expressing NS3 R155M mutant to EC50 for Hepatitis C virus subtype 1b expressing WT NS3 infected in HuH7 cells after 48 hrs by luciferase reporter assay; format: functional, Hepacivirus hominis, genotype 1b, Huh-7; in short: as §2
Hepatitis C virus [8] = experiment: Ratio of EC50 for Hepatitis C virus subtype 1b expressing NS3 R155K mutant to EC50 for Hepatitis C virus subtype 1b expressing WT NS3 infected in HuH7 cells after 48 hrs by luciferase reporter assay; format: functional, Hepacivirus hominis, genotype 1b, Huh-7; in short: as §2
Hepatitis C virus [9] = experiment: Ratio of EC50 for Hepatitis C virus subtype 1b expressing NS3 Q80R mutant to EC50 for Hepatitis C virus subtype 1b expressing WT NS3 infected in HuH7 cells after 48 hrs by luciferase reporter assay; format: functional, Hepacivirus hominis, genotype 1b, Huh-7; in short: as §2
Hepatitis C virus [10] = experiment: Antiviral activity against Hepatitis C virus subtype 1b expressing NS3 R155Q mutant infected in HuH7 cells after 48 hrs by luciferase reporter assay; format: functional, organism-based, Hepacivirus hominis; conditions: genotype 1b, Huh-7, 48 h; in short: as §1
Hepatitis C virus [11] = experiment: Ratio of EC50 for Hepatitis C virus subtype 1b expressing NS3 R155Q mutant to EC50 for Hepatitis C virus subtype 1b expressing WT NS3 infected in HuH7 cells after 48 hrs by luciferase reporter assay; format: functional, Hepacivirus hominis, genotype 1b, Huh-7; in short: as §2
Hepatitis C virus [12] = experiment: Antiviral activity against Hepatitis C virus subtype 1b expressing NS3 D168N mutant infected in HuH7 cells after 48 hrs by luciferase reporter assay; format: functional, organism-based, Hepacivirus hominis; conditions: genotype 1b, Huh-7, 48 h; in short: as §1
Hepatitis C virus [13] = experiment: Antiviral activity against Hepatitis C virus subtype 1b expressing NS3 D168E mutant infected in HuH7 cells after 48 hrs by luciferase reporter assay; format: functional, organism-based, Hepacivirus hominis; conditions: genotype 1b, Huh-7, 48 h; in short: as §1
Hepatitis C virus [14] = experiment: Ratio of EC50 for Hepatitis C virus subtype 1b expressing NS3 R155G mutant to EC50 for Hepatitis C virus subtype 1b expressing WT NS3 infected in HuH7 cells after 48 hrs by luciferase reporter assay; format: functional, Hepacivirus hominis, genotype 1b, Huh-7; in short: as §2
Hepatitis C virus [15] = experiment: Antiviral activity against Hepatitis C virus subtype 1b expressing NS3 F43S mutant infected in HuH7 cells after 48 hrs by luciferase reporter assay; format: functional, organism-based, Hepacivirus hominis; conditions: genotype 1b, Huh-7, 48 h; in short: as §1
Hepatitis C virus [16] = experiment: Antiviral activity against Hepatitis C virus subtype 1b expressing NS3 Q80R and D168A mutant infected in HuH7 cells after 48 hrs by luciferase reporter assay; format: functional, organism-based, Hepacivirus hominis; conditions: genotype 1b, Huh-7, 48 h; in short: as §1
Hepatitis C virus [17] = experiment: Antiviral activity against Hepatitis C virus subtype 1b expressing NS3 R155G mutant infected in HuH7 cells after 48 hrs by luciferase reporter assay; format: functional, organism-based, Hepacivirus hominis; conditions: genotype 1b, Huh-7, 48 h; in short: as §1
Hepatitis C virus [18] = experiment: Ratio of EC50 for Hepatitis C virus subtype 1b expressing NS3 D168E mutant to EC50 for Hepatitis C virus subtype 1b expressing WT NS3 infected in HuH7 cells after 48 hrs by luciferase reporter assay; format: functional, Hepacivirus hominis, genotype 1b, Huh-7; in short: as §2
Hepatitis C virus [19] = experiment: Antiviral activity against Hepatitis C virus subtype 1b expressing NS3 T54A mutant infected in HuH7 cells after 48 hrs by luciferase reporter assay; format: functional, organism-based, Hepacivirus hominis; conditions: genotype 1b, Huh-7, 48 h; in short: as §1
Hepatitis C virus [20] = experiment: Ratio of EC50 for Hepatitis C virus subtype 1b expressing NS3 F43I mutant to EC50 for Hepatitis C virus subtype 1b expressing WT NS3 infected in HuH7 cells after 48 hrs by luciferase reporter assay; format: functional, Hepacivirus hominis, genotype 1b, Huh-7; in short: as §2
Hepatitis C virus [21] = experiment: Antiviral activity against Hepatitis C virus subtype 1b expressing NS3 Q80K mutant infected in HuH7 cells after 48 hrs by luciferase reporter assay; format: functional, organism-based, Hepacivirus hominis; conditions: genotype 1b, Huh-7, 48 h; in short: as §1
Hepatitis C virus [22] = experiment: Ratio of EC50 for Hepatitis C virus subtype 1b expressing NS3 Q80L mutant to EC50 for Hepatitis C virus subtype 1b expressing WT NS3 infected in HuH7 cells after 48 hrs by luciferase reporter assay; format: functional, Hepacivirus hominis, genotype 1b, Huh-7; in short: as §2
Hepatitis C virus [23] = experiment: Antiviral activity against Hepatitis C virus subtype 1b expressing NS3 V36L mutant infected in HuH7 cells after 48 hrs by luciferase reporter assay; format: functional, organism-based, Hepacivirus hominis; conditions: genotype 1b, Huh-7, 48 h; in short: as §1
Hepatitis C virus [24] = experiment: Antiviral activity against Hepatitis C virus subtype 1b expressing NS3 D168I mutant infected in HuH7 cells after 48 hrs by luciferase reporter assay; format: functional, organism-based, Hepacivirus hominis; conditions: genotype 1b, Huh-7, 48 h; in short: as §1
Hepatitis C virus [25] = experiment: Ratio of EC50 for Hepatitis C virus subtype 1b expressing NS3 T54S mutant to EC50 for Hepatitis C virus subtype 1b expressing WT NS3 infected in HuH7 cells after 48 hrs by luciferase reporter assay; format: functional, Hepacivirus hominis, genotype 1b, Huh-7; in short: as §2
Hepatitis C virus [26] = experiment: Antiviral activity against Hepatitis C virus subtype 1b expressing NS3 D168G mutant infected in HuH7 cells after 48 hrs by luciferase reporter assay; format: functional, organism-based, Hepacivirus hominis; conditions: genotype 1b, Huh-7, 48 h; in short: as §1
Hepatitis C virus [27] = experiment: Antiviral activity against Hepatitis C virus subtype 1b expressing NS3 Q80K and R155K mutant infected in HuH7 cells after 48 hrs by luciferase reporter assay; format: functional, organism-based, Hepacivirus hominis; conditions: genotype 1b, Huh-7, 48 h; in short: as §1
Hepatitis C virus [28] = experiment: Ratio of EC50 for Hepatitis C virus subtype 1b expressing NS3 V36L mutant to EC50 for Hepatitis C virus subtype 1b expressing WT NS3 infected in HuH7 cells after 48 hrs by luciferase reporter assay; format: functional, Hepacivirus hominis, genotype 1b, Huh-7; in short: as §2
Hepatitis C virus [29] = experiment: Antiviral activity against Hepatitis C virus subtype 1b expressing NS3 R155T mutant infected in HuH7 cells after 48 hrs by luciferase reporter assay; format: functional, organism-based, Hepacivirus hominis; conditions: genotype 1b, Huh-7, 48 h; in short: as §1
Hepatitis C virus [30] = experiment: Antiviral activity against Hepatitis C virus subtype 1b expressing NS3 Q80R and R155K mutant infected in HuH7 cells after 48 hrs by luciferase reporter assay; format: functional, organism-based, Hepacivirus hominis; conditions: genotype 1b, Huh-7, 48 h; in short: as §1
Hepatitis C virus [31] = experiment: Ratio of EC50 for Hepatitis C virus subtype 1b expressing NS3 F43S mutant to EC50 for Hepatitis C virus subtype 1b expressing WT NS3 infected in HuH7 cells after 48 hrs by luciferase reporter assay; format: functional, Hepacivirus hominis, genotype 1b, Huh-7; in short: as §2

Compound	Ratio EC50 (Hepatitis C virus [1])	Ratio EC50 (Hepatitis C virus [3])	Ratio EC50 (Hepatitis C virus [4])	EC50 (Hepatitis C virus [5]) [nM]	Ratio EC50 (Hepatitis C virus [7])	Ratio EC50 (Hepatitis C virus [8])	Ratio EC50 (Hepatitis C virus [9])	EC50 (Hepatitis C virus [10]) [nM]	Ratio EC50 (Hepatitis C virus [11])	EC50 (Hepatitis C virus [12]) [nM]	EC50 (Hepatitis C virus [13]) [nM]	Ratio EC50 (Hepatitis C virus [14])	EC50 (Hepatitis C virus [15]) [nM]	EC50 (Hepatitis C virus [17]) [nM]	Ratio EC50 (Hepatitis C virus [18])	EC50 (Hepatitis C virus [19]) [nM]	EC50 (Hepatitis C virus [21]) [nM]	EC50 (Hepatitis C virus [23]) [nM]	EC50 (Hepatitis C virus [27]) [nM]	Ratio EC50 (Hepatitis C virus [28])	other results
CC(C)(C)NC(=O)N[C@H](C(=O)N1C[C@H]2[C@@H]([C@H]1C(=O)NC(CC1CCC1)C(=O)C(N)=O)C2(C)C)C(C)(C)C (stereo not given in full) [BOCEPREVIR]	2.1	1.1	75	525	5.7	4.7	0.5	174	1.4	101	69	20	333	4470	0.8	268	94	110	1080	1.6	EC50 (Hepatitis C virus [2]): 1110 nM; Ratio EC50 (Hepatitis C virus [6]): 3.2; EC50 (Hepatitis C virus [16]): 113 nM; Ratio EC50 (Hepatitis C virus [20]): 1.1; Ratio EC50 (Hepatitis C virus [22]): 0.9; EC50 (Hepatitis C virus [24]): 0.279 µM; Ratio EC50 (Hepatitis C virus [25]): 8.5; EC50 (Hepatitis C virus [26]): 63 nM; EC50 (Hepatitis C virus [29]): 5.46 µM; EC50 (Hepatitis C virus [30]): 680 nM; Ratio EC50 (Hepatitis C virus [31]): 5.2
COc1ccc2c(O[C@@H]3C[C@H]4C(=O)N[C@]5(C(=O)O)C[C@H]5/C=C\CCCCC[C@H](NC(=O)OC5CCCC5)C(=O)N4C3)cc(-c3csc(NC(C)C)n3)nc2c1 [CILUPREVIR]	12	844	2085	1.7	68	496	1.6	248	242	18	40	811	1	1000	65	0.7	1	1.4	705	1	EC50 (Hepatitis C virus [2]): 0.9 nM; Ratio EC50 (Hepatitis C virus [6]): 12; EC50 (Hepatitis C virus [16]): 1040 nM; Ratio EC50 (Hepatitis C virus [20]): 0.5; Ratio EC50 (Hepatitis C virus [22]): 1.2; EC50 (Hepatitis C virus [24]): 20.7 µM; Ratio EC50 (Hepatitis C virus [25]): 1.9; EC50 (Hepatitis C virus [26]): 35 nM; EC50 (Hepatitis C virus [29]): 0.685 µM; EC50 (Hepatitis C virus [30]): 707 nM; Ratio EC50 (Hepatitis C virus [31]): 0.9
COc1ccc2c(O[C@@H]3C[C@H]4C(=O)N[C@]5(C(=O)NS(=O)(=O)C6CC6)C[C@H]5/C=C\CCCCN(C)C(=O)[C@@H]4C3)cc(-c3nc(C(C)C)cs3)nc2c1C [SIMEPREVIR]	16	308	177	3	0.4	30	6.9	21	1.6	79	302	20	83	350	40	5.9	62	18	4650	1.7	EC50 (Hepatitis C virus [2]): 5.4 nM; Ratio EC50 (Hepatitis C virus [6]): 694; EC50 (Hepatitis C virus [16]): 16900 nM; Ratio EC50 (Hepatitis C virus [20]): 89; Ratio EC50 (Hepatitis C virus [22]): 2.1; EC50 (Hepatitis C virus [24]): 23.2 µM; Ratio EC50 (Hepatitis C virus [25]): 1.2; EC50 (Hepatitis C virus [26]): 42 nM; EC50 (Hepatitis C virus [29]): 0.314 µM; EC50 (Hepatitis C virus [30]): 2850 nM; Ratio EC50 (Hepatitis C virus [31]): 12
CCC[C@H](NC(=O)[C@@H]1[C@H]2CCC[C@H]2CN1C(=O)[C@@H](NC(=O)[C@@H](NC(=O)c1cnccn1)C1CCCCC1)C(C)(C)C)C(=O)C(=O)NC1CC1 [TELAPREVIR]	0.6	1	112	3110	14	10	0.6	570	2.5	147	113	20	749	9630	0.6	1560	147	300	2960	3.1	EC50 (Hepatitis C virus [29]): 22.7 µM; Ratio EC50 (Hepatitis C virus [31]): 6.1
